Measurements: publication PMC7049346 (Haematologica, 2019)
pIC50: −log10 of the molar value.

Experiments:
K562 cells [1] = assay: Cytotoxicity in K562 cells; format: cell-based, human; conditions: end of 72-h culture
Summary of the method: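 Actively growing K562 cells were cultured for 72 h with increasing concentrations of the test compound. Terminal viability was scored by automated cell counting or trypan-blue exclusion, or by an ATP-based luminescence assay. Apoptosis was checked by Annexin V flow cytometry.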

[2] = Locomotor activity and behavioral responses in toxicology studies; format: in vivo; conditions: data not shown
PDE4A4 = PDE4A4 (Homo sapiens, UniProt P27815); assay: PDE enzyme inhibition, radiometric assay; format: biochemical
Summary of the method: (§1)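 Recombinant human PDE enzymes (33 in the panel) were incubated in vitro with increasing concentrations of the test compound. Enzyme activity was measured radiometrically and IC50 values derived.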

PDE1C = PDE1C (Homo sapiens, UniProt Q14123); assay: PDE enzyme inhibition, radiometric assay; format: biochemical
Summary of the method: as §1

PDE4D3 = PDE4D3 (Homo sapiens, UniProt Q08499); assay: PDE enzyme inhibition, radiometric assay; format: biochemical
Summary of the method: as §1

HbSS-Townes mice = assay: HbSS-Townes vaso-occlusive crisis model; format: in vivo
PDE9A2 = PDE9A2 (Homo sapiens, UniProt O76083); assay: PDE enzyme inhibition, radiometric assay; format: biochemical; conditions: IC50, recombinant human PDE9A2
Summary of the method: as §1

PDE5A2 = PDE5A2 (Homo sapiens, UniProt O76074); assay: PDE enzyme inhibition, radiometric assay; format: biochemical
Summary of the method: as §1

PDE7A = PDE7A (Homo sapiens, UniProt Q13946); assay: PDE enzyme inhibition, radiometric assay; format: biochemical
Summary of the method: as §1

PDE1B = PDE1B (Homo sapiens, UniProt Q01064); assay: PDE enzyme inhibition, radiometric assay; format: biochemical
Summary of the method: as §1

PDE11A1 = PDE11A1 (Homo sapiens, UniProt Q9HCR9); assay: PDE enzyme inhibition, radiometric assay; format: biochemical
Summary of the method: as §1

PDE4B3 = PDE4B3 (Homo sapiens, UniProt Q07343); assay: PDE enzyme inhibition, radiometric assay; format: biochemical
Summary of the method: as §1

[3] = Brain and plasma exposure in mice; format: in vivo, C57Bl/6J mice
PDE2A3 = PDE2A3 (Homo sapiens, UniProt O00408); assay: PDE enzyme inhibition, radiometric assay; format: biochemical
Summary of the method: as §1

PDE4B2 = PDE4B2 (Homo sapiens, UniProt Q07343); assay: PDE enzyme inhibition, radiometric assay; format: biochemical
Summary of the method: as §1

PDE4B1 = PDE4B1 (Homo sapiens, UniProt Q07343); assay: PDE enzyme inhibition, radiometric assay; format: biochemical
Summary of the method: as §1

PDE6AB = PDE6AB (Homo sapiens, UniProt P16499+P35913); assay: PDE enzyme inhibition, radiometric assay; format: biochemical
Summary of the method: as §1

rats = assay: Long-term toxicology study in normal rats; format: in vivo; conditions: data not shown
PDE4A1 = PDE4A1 (Homo sapiens, UniProt P27815); assay: PDE enzyme inhibition, radiometric assay; format: biochemical
Summary of the method: as §1

PDE4D2 = PDE4D2 (Homo sapiens, UniProt Q08499); assay: PDE enzyme inhibition, radiometric assay; format: biochemical
Summary of the method: as §1

PDE10A2 = PDE10A2 (Homo sapiens, UniProt Q9Y233); assay: PDE enzyme inhibition, radiometric assay; format: biochemical
Summary of the method: as §1

PDE8A1 = PDE8A1 (Homo sapiens, UniProt O60658); assay: PDE enzyme inhibition, radiometric assay; format: biochemical
Summary of the method: as §1

PDE3B = PDE3B (Homo sapiens, UniProt Q13370); assay: PDE enzyme inhibition, radiometric assay; format: biochemical
Summary of the method: as §1

[4] = test system: erythroid cells from CD34+ progenitors of SCD patients; assay: HbF induction in SCD patient-derived erythroblasts; format: cell-based, human; conditions: 10 μM IMR-687, five days, n=9, P<0.01
Summary of the method: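 CD34⁺ progenitors came from the blood or bone marrow of nine SCD donors. Cells grew seven days with 15% BIT 9500, 2 mM L-glutamine, IL-3 (10 ng/mL), IL-6 and SCF (100 ng/mL). CD36⁺ cells were then isolated and grown five days with SCF, IL-3 and EPO (2 UI/mL) plus DMSO, 30 μM hydroxyurea or 10 μM test compound. HbF⁺ cells (%) and HbF MFI were read by PE-anti-HbF FACS, gated LiveDead⁻/GPA⁺/Band3⁺.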

PDE6C = PDE6C (Homo sapiens, UniProt P51160); assay: PDE enzyme inhibition, radiometric assay; format: biochemical
Summary of the method: as §1

PDE4D7 = PDE4D7 (Homo sapiens, UniProt Q08499); assay: PDE enzyme inhibition, radiometric assay; format: biochemical
Summary of the method: as §1

PDE5A3 = PDE5A3 (Homo sapiens, UniProt O76074); assay: PDE enzyme inhibition, radiometric assay; format: biochemical
Summary of the method: as §1

PDE7B = PDE7B (Homo sapiens, UniProt Q9NP56); assay: PDE enzyme inhibition, radiometric assay; format: biochemical
Summary of the method: as §1

PDE4C2 = PDE4C2 (Homo sapiens, UniProt Q08493); assay: PDE enzyme inhibition, radiometric assay; format: biochemical
Summary of the method: as §1

mice = assay: Classical fear conditioning model of learning and memory; format: in vivo; conditions: similar dose of both PDE9i
PDE5A1 = PDE5A1 (Homo sapiens, UniProt O76074); assay: PDE enzyme inhibition, radiometric assay; format: biochemical
Summary of the method: as §1

PDE1A3 = PDE1A3 (Homo sapiens, UniProt P54750); assay: PDE enzyme inhibition, radiometric assay; format: biochemical
Summary of the method: as §1

PDE4D5 = PDE4D5 (Homo sapiens, UniProt Q08499); assay: PDE enzyme inhibition, radiometric assay; format: biochemical
Summary of the method: as §1

PDE4D4 = PDE4D4 (Homo sapiens, UniProt Q08499); assay: PDE enzyme inhibition, radiometric assay; format: biochemical
Summary of the method: as §1

K562 cells [5] = assay: cGMP induction in K562 cells; format: cell-based, human; conditions: 6 h
Summary of the method: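 Actively growing K562 cells were treated for 6 h with increasing concentrations of the test compound or hydroxyurea. cGMP was measured by non-radioactive enzyme immunoassay using the acetylation protocol, and protein by BCA assay. Data are means±Standard Errors.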

Sequence of PDE4B1 (Q07343 whole entry): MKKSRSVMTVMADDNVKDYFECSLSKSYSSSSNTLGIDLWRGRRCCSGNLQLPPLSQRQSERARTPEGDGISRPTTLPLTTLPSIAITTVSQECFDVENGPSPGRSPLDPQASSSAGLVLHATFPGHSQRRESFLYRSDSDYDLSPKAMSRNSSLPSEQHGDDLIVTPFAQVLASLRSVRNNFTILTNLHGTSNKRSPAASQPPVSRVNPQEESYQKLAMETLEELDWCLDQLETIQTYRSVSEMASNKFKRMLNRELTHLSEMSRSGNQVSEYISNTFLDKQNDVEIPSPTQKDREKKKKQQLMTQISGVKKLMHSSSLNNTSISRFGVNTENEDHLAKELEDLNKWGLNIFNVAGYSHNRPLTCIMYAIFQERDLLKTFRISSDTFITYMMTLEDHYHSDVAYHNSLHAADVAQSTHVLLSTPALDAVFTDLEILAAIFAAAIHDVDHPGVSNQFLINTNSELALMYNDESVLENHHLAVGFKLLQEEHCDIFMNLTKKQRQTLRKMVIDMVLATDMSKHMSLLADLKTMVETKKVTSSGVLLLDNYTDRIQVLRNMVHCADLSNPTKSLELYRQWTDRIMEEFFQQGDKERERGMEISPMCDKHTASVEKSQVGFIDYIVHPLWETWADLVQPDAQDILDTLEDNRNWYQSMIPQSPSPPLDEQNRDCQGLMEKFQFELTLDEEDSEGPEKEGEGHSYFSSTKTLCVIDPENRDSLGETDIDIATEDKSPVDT
Sequence of PDE3B (Q13370 whole entry): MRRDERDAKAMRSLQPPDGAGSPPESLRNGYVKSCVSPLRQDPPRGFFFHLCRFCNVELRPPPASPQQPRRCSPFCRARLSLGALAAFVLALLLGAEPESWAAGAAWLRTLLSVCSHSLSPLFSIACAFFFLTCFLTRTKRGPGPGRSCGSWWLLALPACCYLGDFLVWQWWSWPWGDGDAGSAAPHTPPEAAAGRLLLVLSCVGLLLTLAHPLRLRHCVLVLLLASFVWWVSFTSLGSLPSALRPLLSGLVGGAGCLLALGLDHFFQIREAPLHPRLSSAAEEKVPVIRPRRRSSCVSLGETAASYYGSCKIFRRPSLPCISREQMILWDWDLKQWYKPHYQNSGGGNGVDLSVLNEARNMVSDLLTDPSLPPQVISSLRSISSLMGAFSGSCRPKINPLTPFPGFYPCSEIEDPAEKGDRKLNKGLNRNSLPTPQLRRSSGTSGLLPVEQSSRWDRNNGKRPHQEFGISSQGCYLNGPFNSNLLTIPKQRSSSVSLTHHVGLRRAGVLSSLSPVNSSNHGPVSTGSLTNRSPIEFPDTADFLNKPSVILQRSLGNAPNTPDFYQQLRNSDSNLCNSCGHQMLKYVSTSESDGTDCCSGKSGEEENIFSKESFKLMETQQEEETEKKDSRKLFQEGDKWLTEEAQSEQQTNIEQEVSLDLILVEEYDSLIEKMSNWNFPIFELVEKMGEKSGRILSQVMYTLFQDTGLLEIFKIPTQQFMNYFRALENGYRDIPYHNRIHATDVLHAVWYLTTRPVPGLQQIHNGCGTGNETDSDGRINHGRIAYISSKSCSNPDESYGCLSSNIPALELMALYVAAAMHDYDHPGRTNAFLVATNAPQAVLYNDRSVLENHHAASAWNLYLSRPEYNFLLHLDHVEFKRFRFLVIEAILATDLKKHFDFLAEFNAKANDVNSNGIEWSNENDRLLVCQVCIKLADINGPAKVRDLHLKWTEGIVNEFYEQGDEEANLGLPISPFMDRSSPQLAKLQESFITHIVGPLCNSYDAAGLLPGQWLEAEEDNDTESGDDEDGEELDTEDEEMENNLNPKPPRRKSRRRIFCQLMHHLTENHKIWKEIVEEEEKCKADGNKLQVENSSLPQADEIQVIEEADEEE
Sequence of PDE4A4 (P27815 whole entry): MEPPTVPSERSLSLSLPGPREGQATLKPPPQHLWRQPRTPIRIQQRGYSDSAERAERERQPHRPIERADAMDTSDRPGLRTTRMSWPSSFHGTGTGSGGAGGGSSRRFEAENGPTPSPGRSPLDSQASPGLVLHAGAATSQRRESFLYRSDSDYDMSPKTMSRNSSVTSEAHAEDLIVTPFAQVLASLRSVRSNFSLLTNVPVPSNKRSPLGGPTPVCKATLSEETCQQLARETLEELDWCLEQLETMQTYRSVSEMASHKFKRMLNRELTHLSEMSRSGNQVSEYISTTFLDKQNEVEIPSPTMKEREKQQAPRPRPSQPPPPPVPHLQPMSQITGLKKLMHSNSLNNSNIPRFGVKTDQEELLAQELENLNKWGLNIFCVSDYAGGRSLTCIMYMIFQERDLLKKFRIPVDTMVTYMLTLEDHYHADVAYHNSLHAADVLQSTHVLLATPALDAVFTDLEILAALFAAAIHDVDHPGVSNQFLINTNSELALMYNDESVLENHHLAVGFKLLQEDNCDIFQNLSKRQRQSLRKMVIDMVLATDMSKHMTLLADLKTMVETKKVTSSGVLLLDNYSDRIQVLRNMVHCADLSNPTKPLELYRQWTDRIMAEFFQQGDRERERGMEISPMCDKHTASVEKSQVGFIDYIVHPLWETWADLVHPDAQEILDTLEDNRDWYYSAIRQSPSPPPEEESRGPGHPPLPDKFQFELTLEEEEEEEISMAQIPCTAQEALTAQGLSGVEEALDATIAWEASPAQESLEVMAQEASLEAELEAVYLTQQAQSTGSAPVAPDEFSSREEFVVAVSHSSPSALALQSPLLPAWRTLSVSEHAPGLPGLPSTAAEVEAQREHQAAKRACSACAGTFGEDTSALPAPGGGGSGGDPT
Sequence of PDE1A3 (P54750 whole entry): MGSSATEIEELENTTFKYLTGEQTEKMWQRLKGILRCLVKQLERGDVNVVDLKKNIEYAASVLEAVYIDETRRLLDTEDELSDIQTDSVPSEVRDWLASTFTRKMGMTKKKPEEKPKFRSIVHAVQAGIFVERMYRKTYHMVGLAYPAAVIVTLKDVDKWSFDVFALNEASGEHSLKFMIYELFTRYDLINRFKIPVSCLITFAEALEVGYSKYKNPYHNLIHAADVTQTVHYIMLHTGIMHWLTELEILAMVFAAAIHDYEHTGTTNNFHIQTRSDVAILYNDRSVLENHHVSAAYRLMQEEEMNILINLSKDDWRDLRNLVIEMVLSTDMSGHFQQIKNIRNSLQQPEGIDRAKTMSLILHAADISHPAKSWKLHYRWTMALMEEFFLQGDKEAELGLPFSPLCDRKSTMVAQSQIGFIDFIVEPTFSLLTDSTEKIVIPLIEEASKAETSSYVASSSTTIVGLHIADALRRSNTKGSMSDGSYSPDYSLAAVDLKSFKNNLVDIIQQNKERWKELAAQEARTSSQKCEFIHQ
Sequence of PDE4D5 (Q08499 1-745 isoform Q08499-6): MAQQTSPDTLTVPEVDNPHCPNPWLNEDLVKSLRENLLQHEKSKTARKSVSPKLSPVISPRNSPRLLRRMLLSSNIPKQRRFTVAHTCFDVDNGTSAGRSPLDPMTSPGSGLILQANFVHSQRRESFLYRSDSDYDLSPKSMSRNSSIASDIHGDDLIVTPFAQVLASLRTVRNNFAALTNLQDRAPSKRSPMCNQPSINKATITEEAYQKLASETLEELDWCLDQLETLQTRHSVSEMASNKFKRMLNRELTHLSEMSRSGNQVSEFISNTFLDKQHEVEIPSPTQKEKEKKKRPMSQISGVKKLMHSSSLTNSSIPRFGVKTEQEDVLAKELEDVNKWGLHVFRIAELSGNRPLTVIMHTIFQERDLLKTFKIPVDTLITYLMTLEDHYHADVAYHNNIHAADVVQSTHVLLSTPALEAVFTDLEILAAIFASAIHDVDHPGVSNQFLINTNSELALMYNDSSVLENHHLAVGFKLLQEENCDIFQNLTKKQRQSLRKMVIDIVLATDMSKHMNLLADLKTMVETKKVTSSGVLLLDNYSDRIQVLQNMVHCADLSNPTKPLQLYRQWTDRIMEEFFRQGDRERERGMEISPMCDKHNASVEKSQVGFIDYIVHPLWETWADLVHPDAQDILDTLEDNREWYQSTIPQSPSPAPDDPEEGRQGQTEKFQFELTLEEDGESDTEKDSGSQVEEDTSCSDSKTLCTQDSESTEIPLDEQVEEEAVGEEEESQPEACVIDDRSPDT
Sequence of PDE10A2 (Q9Y233 267-1055): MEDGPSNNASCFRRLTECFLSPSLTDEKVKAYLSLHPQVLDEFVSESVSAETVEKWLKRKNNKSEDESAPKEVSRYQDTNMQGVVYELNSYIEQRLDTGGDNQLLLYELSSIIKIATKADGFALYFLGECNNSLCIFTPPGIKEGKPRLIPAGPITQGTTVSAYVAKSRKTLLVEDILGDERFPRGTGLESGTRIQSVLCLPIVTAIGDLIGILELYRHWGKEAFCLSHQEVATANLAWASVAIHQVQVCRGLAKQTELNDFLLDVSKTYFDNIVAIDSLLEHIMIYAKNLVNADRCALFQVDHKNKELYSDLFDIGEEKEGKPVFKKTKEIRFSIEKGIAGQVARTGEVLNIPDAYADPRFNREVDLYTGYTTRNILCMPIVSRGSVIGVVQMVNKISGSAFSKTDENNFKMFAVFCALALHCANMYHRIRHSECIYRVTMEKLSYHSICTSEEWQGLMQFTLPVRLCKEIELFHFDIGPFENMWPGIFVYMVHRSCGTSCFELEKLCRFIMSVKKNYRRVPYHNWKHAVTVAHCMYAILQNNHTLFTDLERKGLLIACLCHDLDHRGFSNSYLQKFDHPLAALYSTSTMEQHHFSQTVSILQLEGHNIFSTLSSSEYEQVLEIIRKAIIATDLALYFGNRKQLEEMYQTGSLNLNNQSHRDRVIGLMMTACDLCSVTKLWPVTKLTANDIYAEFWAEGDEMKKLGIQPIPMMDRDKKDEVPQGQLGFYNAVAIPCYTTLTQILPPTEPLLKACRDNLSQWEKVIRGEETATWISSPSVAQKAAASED

Structure (SMILES): C[C@@H]1CN(Cc2ncccn2)C[C@H]1c1cn2c(C3CCOCC3)ncc2c(=O)[nH]1 [IMR-687]
- Cytotoxicity (cell counts) (K562 cells [1]): not observed
- effect on locomotor activity or behavioral responses [2]: no effect
- pIC50 (PDE4A4): < 4.00
- pIC50 (PDE1C): 4.91
- pIC50 (PDE4D3): < 4.00
- microvascular stasis (HbSS-Townes mice; 10 mg/kg/day for ten days, 1 h in normoxia, vehicle 33%, P<0.05): 20%
- microvascular stasis (HbSS-Townes mice; 10 mg/kg/day for ten days, 4 h in normoxia, vehicle 16%, ns): 14%
- microvascular stasis (HbSS-Townes mice; 30 mg/kg/day for ten days, 4 h in normoxia, vehicle 16%, P<0.01): 7%
- pIC50 (PDE9A2): 8.00
- pIC50 (PDE5A2): 4.09
- pIC50 (PDE7A): < 4.00
- pIC50 (PDE1B): 5.07
- pIC50 (PDE11A1): < 4.00
- pIC50 (PDE4B3): < 4.00
- brain exposure levels lower than PF-04447943 ([3]; C57Bl/6J mice, 10 mg/kg/day for five days): 5 fold
- Kp at 5 days ([3]; C57Bl/6J, mouse, brain/plasma, 10 mg/kg/day): 0.07
- pIC50 (PDE2A3): < 4.00
- pIC50 (PDE4B2): < 4.00
- pIC50 (PDE4B1): < 4.00
- pIC50 (PDE6AB): < 4.00
- peripheral WBC counts (rats; normal rats, up to 6 months, super-physiological doses): did not result in any reduction in peripheral WBC counts
- myelotoxicity, histological examination of bone marrow smears (rats; rats): did not demonstrate any myelotoxicity
- pIC50 (PDE4A1): < 4.00
- pIC50 (PDE4D2): < 4.00
- pIC50 (PDE10A2): < 4.00
- pIC50 (PDE8A1): < 4.00
- pIC50 (PDE3B): < 4.00
- percentage of F-cells (HbF positive) ([4]; DMSO control 13.3%): 21.9%
- intensity of HbF staining (MFI) ([4]; control 6073±1217): 7813±1374
- pIC50 (PDE6C): < 4.00
- pIC50 (PDE4D7): < 4.00
- pIC50 (PDE5A3): < 4.00
- pIC50 (PDE7B): < 4.00
- pIC50 (PDE4C2): < 4.00
- conditioned fear responses (mice): no effect
- pIC50 (PDE5A1): < 4.00
- pIC50 (PDE1A3): 4.05
- pIC50 (PDE4D5): < 4.00
- pIC50 (PDE4D4): < 4.00
- cGMP induction (K562 cells [5]): induced cGMP in a dosedependent manner
